RGS4 block: RGS4 inhibitors, primary screen, cell-based, HEK293 M3R inducible RGS4, calcium flux; Regulator of G-protein signaling 4 (Homo sapiens), P49798; B-score at 10 µM; Fluo-4 calcium flux; stronger effect = higher value; triggered by carbachol at its EC20; 0.45% of 310,000 active;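 active means B-score, a plate-corrected calcium signal, over three deviations above library mean, with baseline fluorescence within five deviations of library mean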;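 further: RGS4 expression induced by doxycycline in cells with stable M3 receptor; B-score is computed from the integrated fluorescence ratio over baseline after carbachol; higher B-score means a larger calcium signal and so more RGS4 inhibition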
MrgX1 agonist: agonists of human MrgX1 receptor, primary screen, HEK293 cells, Fluo-4 calcium flux; Fluo-4 calcium fluorescence, agonist mode; stronger effect = higher value; B-score at 10 µM; 0.44% of 310,000 active; AID 588627, 2011;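 active means calcium response B-score plate-corrected fluorescence ratio at least 3 library SD, with starting fluorescence B-score inside 5 SD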
Target sequence (Q96LB2 whole entry, looked up): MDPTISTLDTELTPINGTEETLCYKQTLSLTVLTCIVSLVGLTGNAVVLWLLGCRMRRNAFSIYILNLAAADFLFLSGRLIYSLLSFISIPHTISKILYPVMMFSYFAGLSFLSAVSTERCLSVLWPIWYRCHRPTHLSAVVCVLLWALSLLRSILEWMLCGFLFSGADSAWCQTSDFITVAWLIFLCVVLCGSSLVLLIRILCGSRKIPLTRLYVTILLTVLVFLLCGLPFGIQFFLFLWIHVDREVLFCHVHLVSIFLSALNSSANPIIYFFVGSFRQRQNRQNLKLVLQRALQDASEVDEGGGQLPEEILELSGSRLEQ
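System: HEK293 cells stably expressing human MrgX1 receptor; Dosing: test compound in the initial addition of three; Schedule: overnight plating, then 30 min 37 °C plus 30 min room-temperature dye loading; Detection: kinetic calcium dye fluorescence, Fluo-4 NW; Controls: per-plate positive and negative controls for Z′ factor.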
MrgX1 antagonist: antagonists of human MrgX1 receptor, primary screen, HEK293 cells, Fluo-4 calcium flux | 1.3% of 310,000 active | B-score at 10 µM | BAM8-22 antagonism; stronger effect = lower value | Mas-related G-protein coupled receptor member X1 (Homo sapiens), Q96LB2;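 active means calcium-response B-score plate-corrected more than 3 library SD below zero, starting fluorescence within 5 deviations, no agonist response on first addition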;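 further: peak minus trough fluorescence over baseline after final BAM8-22 challenge near maximal dose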
MrgX1 allo act: positive allosteric modulators of MrgX1, primary screen, HEK293 cells, Fluo-4 calcium flux; Mas-related G-protein coupled receptor member X1 (Homo sapiens), Q96LB2; FDSS; stronger effect = higher value; B-score at 10 µM; 0.63% of 310,000 active; AID 588675, 2011;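 active means plate-corrected calcium response at least 3 library SD above typical, normal starting fluorescence, not activating the receptor alone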;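 further: compound read alongside a low EC10 to EC30 dose of BAM8-22 agonist; peak minus trough fluorescence over baseline measured at the second addition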
RGS4 pot: RGS4 potentiators or activators, primary screen, cell-based, HEK293 M3R inducible RGS4, calcium flux; B-score at 10 µM; 0.92% of 310,000 active; AID 463111, 2010; carbachol calcium flux Fluo4; stronger effect = lower value;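 active means B-score of the integrated calcium signal more than 4 SD below the library mean, with starting fluorescence not abnormally high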;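 further: negative B-score means reduced calcium response which marks RGS4 activation or potentiation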
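Reagent: ECmax carbachol challenge; Test system: M3R-expressing HEK293 line, RGS4 induced by doxycycline; Schedule: overnight RGS4 induction, 30 min dye load 37 °C, 20 min compound RT; Detection: calcium dye Fluo4 fluorescence; Read-out: Agonist-evoked peak-minus-minimum fluorescence over baseline, integrated ratio, B score.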
RGS4 inh valid: enhanced carbachol calcium response, M3R/RGS4 cells, RGS4 inhibitor project, cell-based, validation screen, HEK293 M3R/RGS4, calcium flux. calcium response, % at 10 µM. carbachol calcium Fluo-4 fluorescence; carbachol added at its EC20; 0 = buffer wells, 100 = carbachol control. 65% of 1,700 active. shares compounds with RGS4 block. AID 492999, 2010;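 active means duplicate-averaged calcium response above the buffer-only control mean plus 5 SD of those controls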;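 further: integrated fluorescence ratio F max minus min over baseline F0; higher response in RGS4-induced cells means RGS4 inhibition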
M3R Ca ctr: carbachol calcium response in non-induced M3R cells, confirmation, counter-screen for RGS4 inhibitor project, cell-based, HEK293 M3R; shares compounds with RGS4 block; AID 493000, 2010; 20% of 1,900 active; activity (percent), % at 10 µM; carbachol calcium Fluo-4; submaximal (EC20) carbachol stimulus; buffer wells 0%, carbachol control wells 100%; call rule not given here;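 further: RGS4 induction absent so cells express M3R without RGS4; higher means more calcium signal and flags a non-specific hit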
M3R basal Ca ctr: signal in non-induced cells without carbachol, RGS4 inhibitor counter-screen | calcium response (agonist-mode artifact), % at 10 µM | HEK293 M3R/RGS4 non-induced, Fluo-4 calcium, no carbachol; normalised: buffer wells 0%, carbachol wells 100% | 22% of 1,900 active | shares compounds with RGS4 block | AID 493001;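 active means duplicate-averaged calcium rise in uninduced cells above buffer wells' mean plus 5 SD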
An asterisk follows results filed as active; i = inactive; nt = not tested or not shown. Rows were chosen to be rich in hits. Some 3.5% of all compounds tested hit in one or more screens of this group.

SMILES	RGS4 block	MrgX1 agonist	MrgX1 antagonist	MrgX1 allo act	RGS4 pot	RGS4 inh valid	M3R Ca ctr	M3R basal Ca ctr
Cc1nc2ccccc2cc1OCc1ccc(Cl)cc1	i	i	i	i	i	nt	nt	nt
COc1cc(/C=C2\C(=O)N(c3ccc(NC(C)=O)cc3)N=C2c2ccccc2)ccc1O	6.2*	i	i	i	i	i	i	16%*
O=c1c(O)c(-c2ccc(O)c(O)c2)oc2cc(O)cc(O)c12	5*	i	i	8.8*	i	34%*	40%*	i
Cc1ccc(-c2nc3cnccn3c2Nc2ccccc2)o1	10*	i	i	i	i	i	i	i
CCOC(=O)N1CCN(C(=O)CNC(=O)c2ccc(Br)o2)CC1	i	i	i	i	i	nt	nt	nt
O=C(C1CCC(C(=O)N2CCc3ccccc32)CC1)N1CCc2ccccc21 (configuration not stated)	i	i	i	i	i	nt	nt	nt
COc1cc([N+](=O)[O-])cc2sc(NC(C)=O)nc12	i	i	i	i	i	nt	nt	nt
Cn1cnnc1Sc1ccc(/C=C/C(=O)c2ccc(O)cc2)cc1[N+](=O)[O-]	i	i	i	i	i	nt	nt	nt
Cc1nonc1NC(=O)CSc1nc(C23CC4CC(CC(C4)C2)C3)nc2ccccc12	i	i	i	i	i	nt	nt	nt
CC1(C)COC(/C=C/c2ccc([N+](=O)[O-])cc2)=N1	5.7*	i	i	i	i	8.0%*	29%*	i
Cc1ccc(C(C2C(=O)CC(C)(C)CC2=O)C2C(=O)CC(C)(C)CC2=O)s1	25*	i	i	i	i	17%*	i	i
CC1CCCCN1CCCNC(=O)C1CCCN(c2ncnc3c2nc2n3CCCCC2)C1 (configuration not stated)	i	i	i	i	i	nt	nt	nt
O=C(Nc1ccc(S(=O)(=O)N2CCCC2)cc1)c1ccc(OCC2CCCO2)cc1 (configuration not stated)	i	i	i	i	i	nt	nt	nt
CCc1ccc2nc(NC(=O)c3cc(C)on3)sc2c1	6.4*	i	i	i	i	25%*	36%*	i
COc1ccc(NC(=O)N2CCNC(=O)C2CC(=O)Nc2ccc(F)cc2)cc1 (configuration not stated)	i	i	i	i	i	i	i	i
Cc1cc(C)c2nc(NNC(=O)c3ccc(S(=O)(=O)N4CC(C)CC(C)C4)cc3)sc2c1 (configuration not stated)	i	i	i	i	i	nt	i	i
O=C(NCCCN1CCOCC1)c1ccc(Sc2cccc(Cl)c2)c([N+](=O)[O-])c1	i	i	i	i	i	nt	nt	nt
CCCCN1C(=O)c2cccc3cc(O)cc(c23)C1=O	i	i	i	i	i	nt	nt	nt
CCc1cccc2c(C(=O)CN3C(=O)NC(C)(c4cccc5ccccc45)C3=O)c[nH]c12 (configuration not stated)	11*	i	i	i	i	i	i	i
CCN(CC)S(=O)(=O)c1cccc(C(=O)Nc2ccc3c(c2)OCO3)c1	i	i	i	i	i	nt	nt	nt
FC(F)(F)c1ccc(N=Cc2sc(N3CCOCC3)nc2-c2ccccc2)cc1	5.5*	i	i	i	i	5.5%*	i	i
CCn1ccnc1CN(C)C(=O)CCc1nnc(CCCc2ccccc2)o1	i	i	i	i	i	nt	nt	nt
